The nature of test [1]: Selective index, ratio of IC50 for mouse L929 cells to MIC for Staphylococcus aureus ATCC 29213. In short, it runs like this: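 Selectivity index calculated as L929 IC50 (μM) divided by S. aureus MIC (μM).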
In test [2] the test system is Staphylococcus aureus. Description: Antibacterial activity against Staphylococcus aureus ATCC 29213 by broth microdilution assay. Type of test: functional. Summed up: (§1)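 Broth microdilution per CLSI guidelines; compounds dissolved in DMSO; single agents tested; growth inhibition read by eye; run in duplicate (table footnote states at least triplicates).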
On the technique in general: Dilution methods test growth across graded concentrations, often in twofold steps.

The test system of the next test is L929. The test is described as follows: Cytotoxicity against mouse L929 cells by MTS assay. Type of test: cell-based. Summed up:
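MTS assay on L929 mouse fibroblasts; IC50 reported as the average of three independent measurements.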
For orientation: Tetrazolium dyes change colour on reduction, which living cells bring about.

The subject of a further test is Escherichia coli. The test is described as follows: Antibacterial activity against Escherichia coli ATCC 25922 by broth microdilution assay. Type of test: functional. Summed up:
as §1

Test [3] deals with Staphylococcus aureus. Description: Antibacterial activity against multidrug-resistant Staphylococcus aureus isolate 2516 by broth microdilution assay. Type of test: functional. In short, it runs like this:
(§2)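 Broth microdilution MIC per CLSI guidelines against clinical MRSA isolates, for β-lactams and test compound alone and in combination. Compounds were dissolved in DMSO. Growth was read by eye, in duplicate. FIC index = FIC(compound) + FIC(drug); synergy defined as FIC index ≤0.5.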

Test [4] deals with Staphylococcus aureus. Description: Antibacterial activity against multidrug-resistant Staphylococcus aureus isolate 256 by broth microdilution assay. It counts as functional. Summed up: as §2
For test [5], the system named is Staphylococcus aureus. Description: Antibacterial activity against multidrug-resistant Staphylococcus aureus isolate 417 by broth microdilution assay. Type of test: functional. Summed up: as §2
The subject of test [6] is Staphylococcus aureus. Description: Antibacterial activity against multidrug-resistant Staphylococcus aureus isolate 85 by broth microdilution assay. It counts as functional. Summed up:
as §2

Test [7] deals with Staphylococcus aureus. The test is described as follows: Antibacterial activity against multidrug-resistant Staphylococcus aureus isolate 2490 by broth microdilution assay. Type of test: functional. Summed up: as §2
In test [8] the test system is Staphylococcus aureus. Description: Antibacterial activity against multidrug-resistant Staphylococcus aureus isolate 2224 by broth microdilution assay. Type of test: functional. Summed up: as §2
The test system of test [9] is Staphylococcus aureus. Description: Antibacterial activity against multidrug-resistant Staphylococcus aureus isolate 1136 by broth microdilution assay. Type of test: functional. Summed up: as §2
Test [10] deals with Staphylococcus aureus. The test is described as follows: Antibacterial activity against multidrug-resistant Staphylococcus aureus isolate 200 by broth microdilution assay. Type of test: functional. In short, it runs like this:
as §2

Test [11] deals with Staphylococcus aureus. The test is described as follows: Antibacterial activity against multidrug-resistant Staphylococcus aureus isolate 1344 by broth microdilution assay. Type of test: functional. In short, it runs like this:
as §2

For test [12], the system named is Staphylococcus aureus. Description: Antibacterial activity against multidrug-resistant Staphylococcus aureus isolate 3267 by broth microdilution assay. Type of test: functional. Summed up: as §2
Test [13] concerns Staphylococcus aureus. The test is described as follows: Antibacterial activity against multidrug-resistant Staphylococcus aureus isolate 1449 by broth microdilution assay. Type of test: functional. In short, it runs like this: as §2
For test [14], the system named is Staphylococcus aureus. The test is described as follows: Antibacterial activity against multidrug-resistant Staphylococcus aureus isolate 3589 by broth microdilution assay. Type of test: functional. In short, it runs like this:
as §2

The subject of test [15] is Staphylococcus aureus. Description: Antibacterial activity against multidrug-resistant Staphylococcus aureus isolate 2728 by broth microdilution assay. It counts as functional. Summed up: as §2
In test [16] the test system is Staphylococcus aureus. Description: Antibacterial activity against multidrug-resistant Staphylococcus aureus isolate 1717 by broth microdilution assay. It counts as functional. In short, it runs like this: as §2
Test [17] deals with Staphylococcus aureus. The test is described as follows: Antibacterial activity against multidrug-resistant Staphylococcus aureus isolate 2973 by broth microdilution assay. Type of test: functional. Summed up:
as §2

Test [18] deals with Staphylococcus aureus. The test is described as follows: Antibacterial activity against multidrug-resistant Staphylococcus aureus isolate 231 by broth microdilution assay. It counts as functional. In short, it runs like this:
as §2

The test system of test [19] is Staphylococcus aureus. The test is described as follows: Antibacterial activity against multidrug-resistant Staphylococcus aureus isolate 254 by broth microdilution assay. It counts as functional. In short, it runs like this:
as §2

Test [20] deals with Staphylococcus aureus. The test is described as follows: Antibacterial activity against multidrug-resistant Staphylococcus aureus isolate 774 by broth microdilution assay. Type of test: functional. Summed up: as §2
For test [21], the system named is Staphylococcus aureus. Description: Antibacterial activity against multidrug-resistant Staphylococcus aureus isolate 2895 by broth microdilution assay. It counts as functional. Summed up: as §2
Test [22] concerns Staphylococcus aureus. Description: Antibacterial activity against multidrug-resistant Staphylococcus aureus isolate 757 by broth microdilution assay. Type of test: functional. In short, it runs like this: as §2
Test [23] deals with Staphylococcus aureus. Description: Antibacterial activity against multidrug-resistant Staphylococcus aureus isolate 3411 by broth microdilution assay. It counts as functional. Summed up: as §2
Test [24] deals with Staphylococcus aureus. The test is described as follows: Antibacterial activity against multidrug-resistant Staphylococcus aureus isolate 358 by broth microdilution assay. Type of test: functional. Summed up:
as §2

Test [25] deals with Staphylococcus aureus. Description: Antibacterial activity against multidrug-resistant Staphylococcus aureus isolate 1402 by broth microdilution assay. Type of test: functional. In short, it runs like this:
as §2

Test [26] deals with Staphylococcus aureus. Description: Antibacterial activity against multidrug-resistant Staphylococcus aureus isolate 2919 by broth microdilution assay. Type of test: functional. Summed up: as §2
For test [27], the system named is Staphylococcus aureus. Description: Antibacterial activity against multidrug-resistant Staphylococcus aureus isolate 3580 by broth microdilution assay. It counts as functional. Summed up:
as §2

The test system of test [28] is Staphylococcus aureus. The test is described as follows: Antibacterial activity against multidrug-resistant Staphylococcus aureus isolate 1749 by broth microdilution assay. Type of test: functional. Summed up: as §2
For test [29], the system named is Staphylococcus aureus. Description: Antibacterial activity against multidrug-resistant Staphylococcus aureus isolate 2901 by broth microdilution assay. It counts as functional. Summed up: as §2
In test [30] the test system is Staphylococcus aureus. Description: Antibacterial activity against multidrug-resistant Staphylococcus aureus isolate 3332 by broth microdilution assay. Type of test: functional. In short, it runs like this: as §2

Converted amounts (≈) assume the structure as drawn. Where only a bound is given, the exact number is not on record here.

The term MIC denotes the lowest concentration that inhibits growth of the organism. The low end stands for greater potency, the high end for weaker potency. The term IC50 denotes the concentration needed to halve the response being measured. Lower therefore signals greater potency. As to `NC(=O)c1c(F)ccc(N(Cc2ccc(Cl)cc2)Cc2ccc(Cl)cc2)c1F`, the “Selectivity Index” value in test [1] was above 8. The MIC against Staphylococcus aureus [2] is 13 µM (≈ 5.48 µg/mL); in the test on Escherichia coli, above 64 µg/mL. Further, the IC50 in the test with L929 is above 100 µM.
Consider `C[C@@H](O)[C@H]1C(=O)N2C(C(=O)O)=C(S[C@@H]3CN[C@H](C(=O)N(C)C)C3)[C@H](C)[C@H]12` [MEROPENEM], for which the MIC amounted to 16 µg/mL (≈ 41.7 µM) against Staphylococcus aureus [3]; 2 µg/mL (≈ 5.22 µM) in the test on Staphylococcus aureus [4]; 64 µg/mL (≈ 167 µM) against Staphylococcus aureus [5]; 2 µg/mL (≈ 5.22 µM) against Staphylococcus aureus [6]; 2 µg/mL (≈ 5.22 µM) against Staphylococcus aureus [7]; 2 µg/mL (≈ 5.22 µM) against Staphylococcus aureus [8]. In addition, the minimal inhibitory concentration (MIC) in the test with Staphylococcus aureus [9] was 2 µg/mL (≈ 5.22 µM); in the test on Staphylococcus aureus [10] it was 1 µg/mL (≈ 2.61 µM); against Staphylococcus aureus [11], 16 µg/mL (≈ 41.7 µM); in the test on Staphylococcus aureus [12], 2 µg/mL (≈ 5.22 µM); against Staphylococcus aureus [13], 0.13 µg/mL (≈ 0.339 µM); in the test on Staphylococcus aureus [14] it was 4 µg/mL (≈ 10.4 µM). In addition, the MIC was found to be 2 µg/mL (≈ 5.22 µM) with Staphylococcus aureus [15]; 1 µg/mL (≈ 2.61 µM) against Staphylococcus aureus [16]; 1 µg/mL (≈ 2.61 µM) in the test on Staphylococcus aureus [17]; 32 µg/mL (≈ 83.4 µM) with Staphylococcus aureus [18]; 8 µg/mL (≈ 20.9 µM) with Staphylococcus aureus [19]; 32 µg/mL (≈ 83.4 µM) in the test on Staphylococcus aureus [20]. The MIC in the test on Staphylococcus aureus [21] amounted to 1 µg/mL (≈ 2.61 µM); with Staphylococcus aureus [22], 4 µg/mL (≈ 10.4 µM); against Staphylococcus aureus [23] it was 4 µg/mL (≈ 10.4 µM); with Staphylococcus aureus [24] it was 0.13 µg/mL (≈ 0.339 µM); with Staphylococcus aureus [25], 1 µg/mL (≈ 2.61 µM); against Staphylococcus aureus [26] it was 1 µg/mL (≈ 2.61 µM). In addition, the minimal inhibitory concentration (MIC) against Staphylococcus aureus [27] was 8 µg/mL (≈ 20.9 µM); against Staphylococcus aureus [28] it was 0.5 µg/mL (≈ 1.3 µM); against Staphylococcus aureus [29] it was 1 µg/mL (≈ 2.61 µM); with Staphylococcus aureus [30] it was 2 µg/mL (≈ 5.22 µM).
Take `CCCCCCCCCN(C)c1ccc(F)c(/C(N)=N/O)c1F`: the “Selectivity Index” value in test [1] is above 8. Also, the MIC in the test on Staphylococcus aureus [2] is 13 µM (≈ 4.26 µg/mL); against Escherichia coli, above 64 µg/mL. Further, in the test with L929, the IC50 was above 100 µM.
On the same counts, the results for `CCCCCCCCCNc1ccc(F)c(/C(N)=N/O)c1F` are above 2, 50 µM (≈ 15.7 µg/mL), above 64 µg/mL and above 100 µM.
For `CCCCCCCCCN(C)c1ccc(F)c(C(=N)N)c1F` the same measures were above 2, 50 µM (≈ 15.6 µg/mL), above 64 µg/mL and above 100 µM.
`CC1(C)S[C@@H]2[C@H](NC(=O)[C@H](N)c3ccc(O)cc3)C(=O)N2[C@H]1C(=O)O` [AMOXICILLIN]: the minimal inhibitory concentration (MIC) against Staphylococcus aureus [3] came out at 64 µg/mL (≈ 175 µM); in the test with Staphylococcus aureus [4] it was 256 µg/mL (≈ 701 µM); in the test on Staphylococcus aureus [5], 512 µg/mL (≈ 1400 µM); against Staphylococcus aureus [6] it was 256 µg/mL (≈ 701 µM); against Staphylococcus aureus [7] it was 128 µg/mL (≈ 350 µM); against Staphylococcus aureus [8], 512 µg/mL (≈ 1400 µM). Further, the MIC against Staphylococcus aureus [9] was found to be 512 µg/mL (≈ 1400 µM); against Staphylococcus aureus [10], 512 µg/mL (≈ 1400 µM); with Staphylococcus aureus [11] it was 128 µg/mL (≈ 350 µM); with Staphylococcus aureus [12] it was 8 µg/mL (≈ 21.9 µM); against Staphylococcus aureus [13] it was 2 µg/mL (≈ 5.47 µM); with Staphylococcus aureus [14] it was 128 µg/mL (≈ 350 µM). Besides, the MIC in the test on Staphylococcus aureus [15] was determined as 512 µg/mL (≈ 1400 µM); in the test with Staphylococcus aureus [16], 32 µg/mL (≈ 87.6 µM); in the test on Staphylococcus aureus [17], 512 µg/mL (≈ 1400 µM); in the test with Staphylococcus aureus [18] it was 256 µg/mL (≈ 701 µM); in the test with Staphylococcus aureus [19], 128 µg/mL (≈ 350 µM); with Staphylococcus aureus [20], 512 µg/mL (≈ 1400 µM). The minimal inhibitory concentration (MIC) in the test on Staphylococcus aureus [21] was 256 µg/mL (≈ 701 µM); against Staphylococcus aureus [22] it was 8 µg/mL (≈ 21.9 µM); against Staphylococcus aureus [23] it was 256 µg/mL (≈ 701 µM); with Staphylococcus aureus [24], 256 µg/mL (≈ 701 µM); with Staphylococcus aureus [25], 256 µg/mL (≈ 701 µM); against Staphylococcus aureus [26], 1020 µg/mL (≈ 2800 µM). Besides, the minimal inhibitory concentration (MIC) was found to be 256 µg/mL (≈ 701 µM) against Staphylococcus aureus [27], 64 µg/mL (≈ 175 µM) in the test on Staphylococcus aureus [28], 512 µg/mL (≈ 1400 µM) in the test with Staphylococcus aureus [29] and 64 µg/mL (≈ 175 µM) in the test on Staphylococcus aureus [30].
As for `CCCCCCCC(C)Nc1ccc(F)c(C(N)=O)c1F` (centres undefined), the “Selectivity Index” value in [1] is listed as above 8. For the same molecule, the MIC in the test with Staphylococcus aureus [2] was 13 µM (≈ 3.88 µg/mL); in the test on Escherichia coli it was above 64 µg/mL. Moreover, the IC50 in the test with L929 was above 100 µM.
For `CCCCCC/C=C\CNc1ccc(F)c(C(N)=O)c1F` the same measures were 4, 25 µM (≈ 7.41 µg/mL), above 64 µg/mL and 99 µM.
For `NC(=O)c1c(F)ccc(N(Cc2ccc(F)cc2)Cc2ccc(F)cc2)c1F` the same measures were above 2, 50 µM (≈ 19.4 µg/mL), above 64 µg/mL and above 100 µM.

The record behind these values is ChEMBL document CHEMBL4330069, “Boosting the efficacy of anti-MRSA β-lactam antibiotics via an easily accessible, non-cytotoxic and orally bioavailable FtsZ inhibitor” (Eur J Med Chem, 2019).
